MLLE-PAM2 inh – blocks PAM2 peptide binding to the PABP1 MLLE domain. AID 588489. GST-MLLE / FITC-PAM2 fluorescence polarization. hit rate 0.36% among 360,000. inhibition, % at 20 µM; in the data active = inhibition above about 35%, passing the limit was not always enough;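 note: plate controls were DMSO wells with GST-MLLE for no effect and wells lacking GST-MLLE protein for full effect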
MT1-MMP act inh – blocks activation of human MT1-MMP; HT1080 RFP-PRO-GFP cells, GFP/RFP ratio fluorescence, overnight; percent of plate control window, DMSO zero; hit rate 0.061% among 360,000; AID 651647; GFP/RFP ratio change, % at 20 µM;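 active = GFP/RFP ratio change of at least 30% with cell ATP level not reduced by more than half and red fluorescence within 50% of control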
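Test system: HT1080 cells expressing an RFP-PRO-GFP fluorescent reporter construct / Compound dosing: single-point 20 µM compound, 1% DMSO / Schedule: cells overnight before dosing, compound overnight, 37 °C, 5% CO2 / Evaluation: GFP/RFP fluorescence ratio / Control set: DMSO and RFP-L50D-GFP cell wells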
PABP polyA inh – PABP-poly(A) binding inhibition | P11940 | PABP-poly(A) RNA binding, fluorescence polarization | inhibition, % at 35 µM | hit rate 1% among 290,000;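 note: calls also rest on retests at 20 µM and on dose response follow-up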
SKN-1 block – inhibitors of C. elegans SKN-1; inhibition, % at 21.8 µM; hit rate 0.49% among 360,000; C. elegans VP596 Pgst-4::GFP/RFP ratio, acrylamide-induced, 24 h; AID 624304;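 active = interference check ratio from 0.5 to 1.5 plus GFP to RFP signal ratio inhibition reaching or exceeding a fixed threshold, cut at about 30% in these data, passing the limit was not always enough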
eIF4H inh – inhibitors of RNA binding by human eIF4H | Q15056 | eIF4H fluorescence polarization binding assay | inhibition, % at 35 µM | hit rate 0.94% among 290,000 | AID 2012;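 note: calls also rest on retests at 20 µM and on dose response follow-up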
* hit, by the source's call; ? = inconclusive; / = not tested or not shown; + = active, no number. Compounds with a hit are over-represented: about 1.7% of the library has one in this group of screens. Unless noted, the rule behind the calls is not given here.

SMILES | MLLE-PAM2 inh | MT1-MMP act inh | PABP polyA inh | SKN-1 block | eIF4H inh
COC(=O)CSc1nc2cc(C)cc(C)c2cc1C#N | -0.8 | -32.9 | 25.8 | 37.3* | 29.2
O=c1c2ccccc2[nH]c(=S)n1CC1CCCO1 (stereo not given) | -49.3 | -3.1 | / | 22.4 | /
Cc1cc(C)nc(SCc2ccc(C(=O)N/N=C/c3cccc(O)c3O)cc2)n1 | 7.1 | -4.0 | + | 12.1 | 97.4*
CCCNc1c(F)c(F)c2c(C)c3ccccc3nc2c1F | 120.8 | -63.8 | 46.1* | 39.0* | 100.8*
COc1ccc(N2CCN(C(=O)COC(=O)c3ccc(-n4nc(C)cc4C)cc3)CC2)cc1 | 2.7 | -0.3 | / | -3.6 | /
O=C1c2ccccc2C(=O)N1CCc1nc(-c2ccc(Cl)cc2)no1 | -4.7 | 1.1 | 0.1 | 47.8* | 3.3
CCN(CC)S(=O)(=O)c1cccc(NC(=O)COC(=O)c2cc(C)oc2C)c1 | -17.7 | -4.7 | 0.3 | 1.3 | -1.4
CCN(CC)S(=O)(=O)c1cccc(NC(=O)COC(=O)c2n[nH]c(=O)c3ccccc23)c1 | -22.6 | 2.0 | 68.0* | -0.4 | -0.7
Cn1ncc2c(NCCc3ccccc3)nc(Cl)nc21 | -1.6 | 1.1 | / | 35.2* | /
Cc1cc([N+](=O)[O-])ccc1NCc1ccccc1 | -1.8 | -1.3 | -9.7 | 36.9* | 4.0
COc1ccc(Cl)cc1C(=O)Nc1ccccc1N1CCCCC1 | -5.5 | -5.3 | -15.6 | 35.1* | -2.0
O=C(C1CCCN(S(=O)(=O)c2ccc(F)cc2)C1)N1CCCCC1 (stereo not given) | 1.5 | 3.5 | 8.0 | 10.7 | 3.8
Cc1cc2cc(CNC(=O)c3ccc(S(=O)(=O)N4CCOCC4)cc3)ccc2n1C | 46.8* | 35.2 | -15.2 | 44.7 | 18.2
Cc1ccc(C2C(C#N)=C(N)Oc3c2oc(CO)cc3=O)o1 (stereo not given) | 3.6 | -1.8 | 55.9 | 34.3 | 45.3*
COC(=O)C(O)(NC(=O)c1ccncc1)C(F)(F)F (stereo not given) | -2.7 | 2.7 | -5.7 | -5.4 | -9.1
Cc1ccc(-c2csc(-c3ccncc3)n2)cc1 | -4.4 | 0.2 | -2.5 | 41.5* | -4.9
O=C(/C(C=Nc1ccc(Br)cc1)=C(/O)c1ccco1)C(F)(F)F | -0.9 | -12.4 | 7.7 | 74.0* | 0.8
Cc1ccc2cc(CN(CCN3CCOCC3)Cc3nnnn3Cc3ccco3)c(=O)[nH]c2c1C | -17.4 | -7.5 | 71.8* | 22.0 | 85.8*
NS(=O)(=O)c1ccc(CNC(=O)Cc2cccs2)cc1 | -28.0 | -1.5 | 15.6 | 5.9 | 57.7*
Cc1cccc(N(C)C(=O)c2cnn(-c3ccccc3)c2C)c1 | 5.1 | -2.6 | 24.8 | 10.3 | 30.9
C=CCc1cccc(C=Nc2c[nH]c(=O)[nH]c2=O)c1O | 13.1 | -1.8 | 1.7 | 16.0 | -0.4
CC(C)CCN(C(=O)C1=COCCO1)c1c(N)n(Cc2ccccc2)c(=O)[nH]c1=O | 27.0 | 1.4 | / | -2.0 | /
CN(CC(=O)NCCc1ccc(S(N)(=O)=O)cc1)CC(=O)Nc1cccc(F)c1 | -11.7 | -0.4 | / | -6.7 | /
O=c1[nH]cnc(CN2CCCCC2)c1O | 12.6 | 4.0 | / | -9.3 | /
CC(C)CCN(C(=O)c1ccc(Br)cc1)c1c(N)n(Cc2ccccc2)c(=O)[nH]c1=O | 19.9 | -1.5 | / | -5.4 | /
SMILES | MLLE-PAM2 inh | MT1-MMP act inh | PABP polyA inh | SKN-1 block | eIF4H inh
Cc1cc2nn(-c3ccc(Cl)cc3)nc2cc1N | -16.6 | 0.1 | -2.9 | 20.4 | 3.6
O=C(O[C@@H]1Cc2c(O)cc(O)cc2O[C@@H]1c1cc(O)c(O)c(O)c1)c1cc(O)c(O)c(O)c1 | / | / | 53.0* | / | 80.1*
Cc1ccc(NC(=O)CN2C(=O)N/C(=C\c3cccn3-c3cccc(C(=O)O)c3)C2=O)cc1 | 2.3 | 5.4 | 1.5* | -0.9 | 99.0*
COc1ccccc1Nc1nc(N)nc(CN2CCCCC2)n1 | -10.1 | 1.2 | 88.7* | -12.9 | 2.7*
CCCCN1Cc2c(nc3cc(-c4ccco4)[nH]n3c2=O)C1=O | 3.2 | 1.0 | 84.2* | 5.5 | 88.1*
Cc1ccc2nc(-c3ccc(N)cc3)sc2c1 | -0.5 | -3.3 | 2.2 | 42.3* | 1.1
Cc1ccc(C)c(NC(=O)Cc2nc(CNCC(C)C)cs2)c1 | -3.8 | -0.6 | 2.0 | 18.3 | 11.9
CCN1/C(=C2\OC(=S)N(C)C2=O)C=Cc2ccccc21 | -22.7 | -6.5 | -21.3 | 52.0 | 11.2
Cc1ccc(Sc2ncccc2C(N)=O)cc1 | -1.2 | 0.8 | / | 3.2 | /
O=C(O)c1ccccc1Nc1cc(Cl)c2nonc2c1[N+](=O)[O-] | 41.8* | 5.0 | 10.4 | 21.7 | 11.0
COc1ccc(NC2CCCN(C(=O)C3(C)CCCCC3)C2)cc1 (stereo not given) | -10.2 | -0.6 | 10.1 | 20.0 | -3.8
COc1cc2c(C#N)c(N3CCOCC3)nc(N)c2c(N)n1 | 18.6 | -8.8 | -9.8 | 5.9 | -2.2
O=C(COC(=O)c1cncc(Br)c1)NCc1ccco1 | 6.8 | -16.0 | 50.3* | -11.4 | 97.1*
Cc1ccc(SCc2cc(-c3ccc(Cl)cc3)on2)cc1 | -3.5 | -0.1 | -7.4 | -14.9 | 3.2
Clc1ccc(Nc2ncnc3ccc(Br)cc23)cc1 | -3.5 | -27.4 | -1.6 | 36.3* | 10.2
CN1C(=O)SC(Nc2ccccc2C(=O)O)C1=O (stereo not given) | 38.4* | -6.6 | 20.5 | -0.9 | 3.3
Cc1ccc2c(c1)sc(C)[n+]2CCCS(=O)(=O)[O-] | 47.6* | 1.4 | 31.8 | -3.6 | 1.4
CCCn1c(C)cc(C(=O)COc2ccc(C)nc2[N+](=O)[O-])c1C | -1.6 | 2.7 | 8.6* | 5.2 | 69.0*
COCCn1cnnc1SCC(=O)Nc1sc2c(c1C#N)CCC2 | -38.2 | -6.4 | / | -19.1 | /
Oc1ccc(NCc2cccc(OCc3ccc(F)cc3)c2)cc1 | -8.6 | 20.0 | 30.8 | 12.6 | 33.2
CC1(C(=O)NS(=O)(=O)Cc2cccc(Cl)c2)CCN1C(=O)c1cccc(F)c1 (stereo not given) | -5.7 | -0.4 | / | -2.8 | /
CCOC(=O)c1cc2ccccc2n1C1CCN(CCc2ccccc2)CC1 | / | 0.3 | / | -2.4 | /
CCCN1CCCc2cc(CN)ccc21 | 45.1* | -8.4 | 92.0* | 15.4 | 58.1*
Clc1ccc2nc(-c3ccc(Br)s3)cn2c1 | 2.5 | 7.8 | 9.9 | 70.2* | 9.0
O=C(CSc1nnc(C2CCCCC2)o1)Nc1ccccc1Cl | 9.5 | 7.4 | 2.0 | 5.1 | 1.4
SMILES | MLLE-PAM2 inh | MT1-MMP act inh | PABP polyA inh | SKN-1 block | eIF4H inh
Cc1ccc(/C(N)=N/OC(=O)c2ccco2)cc1 | 2.5 | -0.2 | 4.5 | 85.3* | 1.5
CCOc1ccc2[nH]c(=O)c(CN(Cc3nnnn3Cc3ccco3)C3CCCCC3)cc2c1 | 28.9 | -2.6 | 31.5* | 16.3 | 56.8*
COc1ccccc1OCC(=O)NNC(=O)c1ccc2c(=O)n3c(nc2c1)CCC3 | 3.4 | 1.8 | -10.2 | 13.2 | -1.2
CCCCCCCCNc1ncnc2ccccc12 | -3.6 | 1.9 | -4.2 | 50.6* | -3.2
Cc1ccc(C(=O)Oc2coc(CSc3nnc(NC(=O)c4cccs4)s3)cc2=O)cc1 | 5.8 | 2.5 | 2.5* | -2.0 | 90.1*
COC(=O)NC1(C(F)(F)F)C(=O)Nc2c1c(=O)n(C)c(=O)n2C (stereo not given) | 14.8 | 2.4 | -3.7 | 0.4 | -13.0
O=C(Oc1ccc(OC(=O)c2ccco2)c(S(=O)(=O)c2ccc(Br)cc2)c1)c1ccco1 | 1.1 | 6.5 | -1.5 | 36.4* | 1.5
